The source of these data is ChEMBL document CHEMBL2413052, “Synthesis and initial in vitro biological evaluation of two new zinc-chelating compounds: comparison with TPEN and PAC-1” (Bioorg Med Chem, 2013).

For series [1], the system named is PC-12. The series is described as follows: Induction of apoptosis in rat PC12 cells at 200 uM after 24 hrs by trypan blue exclusion assay in presence of caspase-3 inhibitor C3-I. It counts as functional, cell-based. In outline:
(§1)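 PC12 cells exposed 24 h to chelator (25, 100 or 200 µM), alone or together with ZnSO4, caspase-3 inhibitor, or DHR as ROS scavenger. Each additive was also tested alone. Stained with trypan blue. Dead cells expressed as % of total cells. Mean of 4 experiments ± S.D. One-way ANOVA with Holm-Sidak, compared against DMSO.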

Series [2] has as its system PC-12. In words: Induction of apoptosis in rat PC12 cells at 200 uM after 24 hrs by trypan blue exclusion assay in presence of DHR. The class given is functional, cell-based. An outline of the steps: as §1
The test system of series [3] is PC-12. In words: Induction of apoptosis in rat PC12 cells at 200 uM after 24 hrs by trypan blue exclusion assay in presence of ZnSO4. It counts as functional, cell-based. In outline:
as §1

In series [4] the test system is PC-12. The series is described as follows: Induction of apoptosis in rat PC12 cells assessed as ROS induction by DHE oxidation-based fluorometric assay. It counts as functional, cell-based.
Series [5] concerns PC-12. The series is described as follows: Induction of apoptosis in rat PC12 cells assessed as ROS induction at 200 uM measured after 1 to 4 hrs by DHR oxidation-based fluorometric assay. It counts as functional, cell-based. In outline:
(§2)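 PC12 cells in 96-well plates were loaded with DHR (0.1 µM) for 30 min at 37 °C, washed, then treated 1 h or 4 h. Medium was replaced with PBS and fluorescence read for 30 min (ex 485/em 535 nm). The slope gave ROS production, relative to the untreated-control slope at 4 h. Untreated and DMSO controls. Mean of 3 experiments ± S.D.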

The subject of series [6] is PC-12. In words: Induction of apoptosis in rat PC12 cells assessed as procaspase-3 activation at 200 uM after 24 hrs by fluorometric assay. It counts as functional, cell-based. In outline: (§3)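 PC12 cells in 96-well plates were treated 4 h. Lysed in modified RIPA buffer (50 mM Tris-HCl pH 7.4, 1% Igepal, 0.25% deoxycholate, 150 mM NaCl, 1 mM EGTA) containing 20 µM (DEVD)2-rhodamine 110. Lysate incubated 24 h at 37 °C, fluorescence read at ex 485/em 535 nm. Wells with 1 µM Ac-DEVD-cmk served as negative control. DMSO control; staurosporine 0.5 and 1 µM as positive controls. Mean of 5 experiments ± S.D.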

In series [7] the test system is PC-12. The series is described as follows: Induction of apoptosis in rat PC12 cells after 24 hrs by trypan blue exclusion assay. The note with it: for EC50: PC-12, 24 h. The class given is functional, cell-based. An outline of the steps:
(§4)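 PC12 cells (rat pheochromocytoma) grown in DMEM with 5% horse serum, 10% FBS, penicillin/streptomycin and sodium pyruvate at 37 °C, 5% CO2. Treated 24 h at 10, 25, 50, 75, 100 and 200 µM in DMSO (0.1% final). Trypan blue in 0.9% NaCl added 1:4 for 30 min at 37 °C. Blue cells counted as dead, as % of total cells. Mean of 4 experiments ± S.D.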

The test system of series [8] is PC-12. The series is described as follows: Induction of apoptosis in rat PC12 cells at 200 uM after 24 hrs by trypan blue exclusion assay. The class given is functional, cell-based. In outline:
as §4

Series [9] can be described thus: Distribution co-efficient, log D of the compound at pH 7.4. The class given is physicochemical. The note with it: buffer.
Series [10] is described as follows: Metal chelating activity of the compound assessed as zinc affinity by UV spectroscopy. It counts as functional. In outline:
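Compound diluted from a 10 mM DMSO stock to 50 µM final in 50 mM Hepes, 100 mM NaNO3, pH 7.4. ZnSO4 added at 0–1 equiv and equilibrated 60 min. Absorbance spectra recorded from 260 to 500 nm; change followed at 360 and 400 nm.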

Series [11] has as its system PC-12. The series is described as follows: Induction of apoptosis in rat PC12 cells at 100 uM after 24 hrs by trypan blue exclusion assay in presence of caspase-3 inhibitor C3-I. It counts as functional, cell-based. An outline of the steps:
as §1

Series [12] deals with PC-12. In words: Induction of apoptosis in rat PC12 cells at 100 uM after 24 hrs by trypan blue exclusion assay in presence of ZnSO4. The class given is functional, cell-based. An outline of the steps:
as §1

Series [13] concerns PC-12. The series is described as follows: Induction of apoptosis in rat PC12 cells at 100 uM after 24 hrs by trypan blue exclusion assay in presence of DHR. The class given is functional, cell-based. An outline of the steps: as §1
In series [14] the test system is PC-12. In words: Induction of apoptosis in rat PC12 cells assessed as ROS induction at 100 uM measured after 1 to 4 hrs by DHR oxidation-based fluorometric assay. It counts as functional, cell-based. In outline:
as §2

Series [15] concerns PC-12. In words: Induction of apoptosis in rat PC12 cells assessed as procaspase-3 activation at 100 uM after 24 hrs by fluorometric assay. The class given is functional, cell-based. An outline of the steps: as §3
Series [16] can be described thus: Lipophilicity, log P of the compound. It counts as physicochemical. The note with it: octanol/water.
The test system of series [17] is PC-12. In words: Induction of apoptosis in rat PC12 cells at 25 uM after 24 hrs by trypan blue exclusion assay in presence of ZnSO4. It counts as functional, cell-based. In outline:
as §1

The test system of series [18] is PC-12. The series is described as follows: Induction of apoptosis in rat PC12 cells at 25 uM after 24 hrs by trypan blue exclusion assay in presence of caspase-3 inhibitor C3-I. The class given is functional, cell-based. An outline of the steps: as §1
In series [19] the test system is PC-12. The series is described as follows: Induction of apoptosis in rat PC12 cells assessed as ROS induction at 25 uM measured after 1 to 4 hrs by DHR oxidation-based fluorometric assay. The class given is functional, cell-based. In outline:
as §2

The subject of series [20] is PC-12. The series is described as follows: Induction of apoptosis in rat PC12 cells assessed as procaspase-3 activation at 25 uM after 24 hrs by fluorometric assay. It counts as functional, cell-based. The note with it: in the assay text read “after 4 hrs” for “after 24 hrs”. In outline: as §3
Series [21] has as its system PC-12. In words: Induction of apoptosis in rat PC12 cells assessed as procaspase-3 activation at 1 uM after 24 hrs by fluorometric assay. The class given is functional. In outline:
(§5)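 Rat PC12 cells were seeded in 96-well plates at 28 × 10^4 for 24 h, then treated for 4 h, with DMSO-treated cells as control. Cells were lysed in modified RIPA buffer (50 mM Tris-HCl pH 7.4, 1% Igepal, 0.25% deoxycholate, 150 mM NaCl, 1 mM EGTA) containing 20 µM (DEVD)2-Rhodamine 110. Lysate was incubated 24 h at 37 °C and read at ex 485/em 535 nm as RFU/million cells.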

For series [22], the system named is PC-12. In words: Induction of apoptosis in rat PC12 cells assessed as procaspase-3 activation at 0.5 uM after 24 hrs by fluorometric assay. The class given is functional. In outline: as §5

Molecules are shown by their SMILES. Calls of active or inactive are those of the source. The rule behind the calls is not given here.

In general, EC50 refers to the concentration that produces a half-maximal response. In general, logD refers to the decadic logarithm of the distribution of all forms, ionised or not, between an organic phase and buffer at a given pH. Read a low logD as lower lipophilicity. What is called Kd is a measure of binding affinity in units of concentration. On to `O=C(CN1CCN(Cc2ccccc2)CC1)NNC(=O)CN(Cc1ccccn1)Cc1ccccn1`, for which the result in [1], in [2], in series [4] and in series [5] was inactive. Also, the outcome in series [3] and in series [6] was Active. In addition, the Activity result in series [7] was “Dose-dependent effect”. Besides, the EC50 entry in series [8] is listed as “ND(Insoluble)”. In series [9], this compound returned a logD of 1.4. Besides, the Kd in [10] was found to be 1000 pM.
A word on the logP: it is the decadic logarithm of the partition coefficient of the neutral form, usually between octanol and water. Read a low logP as lower lipophilicity. Take `C=CCc1cccc(/C=N/NC(=O)CN2CCN(Cc3ccccc3)CC2)c1O` [PAC-1]: the outcome in series [11], in [12], in series [13] and in [4] was inactive. Moreover, the result in series [14] and in series [15] was Active. Also, in [7], the Activity entry is “Dose-dependent effect”. In series [7], the half-maximal effective concentration (EC50) amounted to 122000 nM. This compound showed a logP in series [16] of 3.43. In addition, the Kd in [10] is 42000 pM.
For the compound `c1ccc(CN(CCN(Cc2ccccn2)Cc2ccccn2)Cc2ccccn2)nc1`, the outcome in series [17], in series [18] and in [4] was inactive. In addition, the outcome in series [19] and in [20] was Active. Also, in [7], the Activity result was “Dose-dependent effect”. Further, the EC50 in series [7] stood at 38000 nM. Besides, in [10], the Kd amounted to 0.00026 pM.
Regarding `CN[C@@H]1C[C@H]2O[C@@](C)([C@@H]1OC)n1c3ccccc3c3c4c(c5c6ccccc6n2c5c31)C(=O)NC4` [STAUROSPORINE], the RFU in [21] came out at 30000; in [22] it was 6000.
Turning to `Cc1ncc(CO)c(/C=N/NC(=O)CN2CCN(Cc3ccccc3)CC2)c1O`, the result in [1], in series [2], in series [3] and in [4] was inactive. Further, the result in [5] and in [6] was Active. Besides, the Activity entry in series [7] is “Dose-dependent effect”. Besides, the EC50 entry in series [8] was “ND(Insoluble)”. Also, the logD in series [9] came out at 1.27. The Kd in series [10] was 0.2 pM.
